# Legend:
# [1] = test system: 293T; assay: Inhibition of full-length X4 tropic HIV-1 clone pNL4-3 Vif/human APOBEC3G complex transfected in human 293T cells measured at 50 uM after 48 hrs by GFP-based fluorescence assay relative to control; type: cell-based
# Outline: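 This was the primary screen in 293T cells co-transfected with HA-Vif and A3G-GFP plasmids (Lipofectamine 2000) and given a single compound concentration. DMSO-only wells and A3G-GFP-only transfected wells served as controls. GFP was read after 48 h. A3G-GFP MFI fold change was scored as −, none or <1; +, 1–2; ++, 2–3; +++, >3.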
# [2] = Cytotoxicity against human H9 cells by MTS assay; type: cell-based
# [3] = test system: Human immunodeficiency virus 1; assay: Antiviral activity against X4 tropic HIV-1 clone pNL4-3 infected in H9 cells assessed as reduction in p24 antigen after 4 days by ELISA; type: functional, organism-based; conditions: Human immunodeficiency virus 1, pNL4-3, H9, 96 h
IC50 [3],SMILES,fold change (FC) [1],CC50 [2]
> 50 µM,CCN(CC)c1ccc(/C=C(\C#N)c2nc3ccccc3n2CC)cc1,< 1,> 50 µM
0.75 µM,CCN(CC)c1ccc(/C=C(\C#N)c2nc3cc(SC)ccc3[nH]2)cc1,2,> 50 µM
> 50 µM,N#C/C(=C\c1ccc(-n2ccnc2)cc1)c1nc2ccccc2[nH]1,< 1,> 50 µM
> 50 µM,CCN(CC)c1ccc(/C=C(\C#N)c2nc3ccccc3n2C)cc1,< 1,> 50 µM
> 50 µM,CCN(CC)c1ccc(/C=C(\C#N)c2nc3cc(F)ccc3[nH]2)cc1,> 3,> 50 µM
2.38 µM,CCN(CC)c1ccc(/C=C(\C#N)c2nc3ccccc3o2)cc1,2,> 50 µM
2.85 µM,COc1ccc(/C=C(\C#N)c2nc3ccccc3[nH]2)cc1,2,> 50 µM
0.24 µM,CCN(CC)c1ccc2cc(-c3nc4ccccc4[nH]3)c(=O)oc2c1,> 3,> 50 µM
1.13 µM,CCN(CC)c1ccc(/C=C(\C#N)c2nc3cc(C(F)(F)F)ccc3[nH]2)cc1,2,> 50 µM
6.11 µM,CCN(CCO)c1ccc(/C=C(\C#N)c2nc3ccccc3[nH]2)cc1,1,> 50 µM
1.64 µM,CCN(CC)c1ccc(/C=C(\C#N)c2nc3cc(C)c(C)cc3[nH]2)cc1,> 3,> 50 µM
3.58 µM,CCN(CC)c1ccc(/C=C(\C#N)c2nc3cccnc3[nH]2)cc1,2,> 50 µM
1.09 µM,CCCN(CCC)c1ccc(/C=C(\C#N)c2nc3ccccc3[nH]2)cc1,2,> 50 µM
0.72 µM,N#C/C(=C\c1ccc2[nH]ccc2c1)c1nc2ccccc2[nH]1,> 3,> 50 µM
> 50 µM,COc1ccc(/C=C(\C#N)c2nc3ccccc3[nH]2)cc1OC,1,> 50 µM
1.04 µM,CCN(CC)c1ccc(/C=C(\C#N)c2nc3cc(C(C)(C)C)ccc3[nH]2)cc1,> 3,> 50 µM
> 50 µM,CCN(CC)c1ccc(/C=C(\C#N)c2nc3cc(Cl)ccc3[nH]2)cc1,2,> 50 µM
7.3 µM,CCN(CC)c1ccc(/C=C(\C#N)c2nc3ccncc3[nH]2)cc1,2,> 50 µM
> 50 µM,CCN(CC)c1ccc(/C=C(\C#N)c2nc3cc(Br)ccc3[nH]2)cc1,2,> 50 µM
> 50 µM,CN1CCN(c2ccc(/C=C(\C#N)c3nc4ccccc4[nH]3)cc2)CC1,< 1,> 50 µM
> 50 µM,CS(=O)(=O)c1ccc(/C=C(\C#N)c2nc3ccccc3[nH]2)cc1,< 1,> 50 µM
3.3 µM,CC(C)N(c1ccc(/C=C(\C#N)c2nc3ccccc3[nH]2)cc1)C(C)C,2,> 50 µM
> 50 µM,N#C/C(=C\c1ccc(N2CCCC2)cc1)c1nc2ccccc2[nH]1,< 1,> 50 µM
0.36 µM,N#C/C(=C\c1ccc2[nH]ncc2c1)c1nc2ccccc2[nH]1,2,> 50 µM

IC50 [3],SMILES,fold change (FC) [1],CC50 [2]
> 50 µM,COc1cc(/C=C(\C#N)c2nc3ccccc3[nH]2)cc(OC)c1OC,1,> 50 µM
> 50 µM,CC(C)c1ccc(/C=C(\C#N)c2nc3ccccc3[nH]2)cc1,< 1,> 50 µM
> 50 µM,CCN(CC)c1cccc(/C=C(\C#N)c2nc3ccccc3[nH]2)c1,< 1,> 50 µM
> 50 µM,CC(=O)Nc1ccc(/C=C(\C#N)c2nc3ccccc3[nH]2)cc1,< 1,> 50 µM
> 50 µM,CN(C)c1ccc(/C=C(\C#N)c2nc3ccccc3[nH]2)c(O)c1,> 3,> 50 µM
> 50 µM,N#C/C(=C\c1ccc(C(=O)O)cc1)c1nc2ccccc2[nH]1,< 1,> 50 µM
> 50 µM,Cc1ccc(/C=C(\C#N)c2nc3ccccc3[nH]2)cc1,< 1,> 50 µM
1.5 µM,CCN(CC)c1ccc(/C=C(\C#N)c2nc3ccccc3[nH]2)c(O)c1,> 3,> 50 µM
1.35 µM,CCN(CC)c1ccc(/C=C(\C#N)c2nc3cc(OC(F)(F)F)ccc3[nH]2)cc1,> 3,> 50 µM
> 50 µM,CCc1ccc(/C=C(\C#N)c2nc3ccccc3[nH]2)cc1,< 1,> 50 µM
1.68 µM,CCN(CC)c1ccc(/C=C(\C#N)c2nc3cc(C(=O)OC)ccc3[nH]2)cc1,2,> 50 µM
> 50 µM,CCN(CC)c1ccc(/C=C(\C#N)c2nc3ccccc3n2C2CC2)cc1,< 1,> 50 µM
0.29 µM,COc1cc(/C=C(\C#N)c2nc3ccccc3[nH]2)ccc1N(C)C,1,> 50 µM
> 50 µM,COc1cc(OC)c(OC)cc1/C=C(\C#N)c1nc2ccccc2[nH]1,1,> 50 µM
4.42 µM,CCN(CC)c1ccc(/C=C(\C#N)c2nc3cc(OC)ccc3[nH]2)cc1,2,> 50 µM
5.92 µM,CCN(CC)c1ccc(/C=C(\C#N)c2nc3ccccc3s2)cc1,> 3,> 50 µM
> 50 µM,N#C/C(=C\c1ccc(-c2ccccc2)cc1)c1nc2ccccc2[nH]1,< 1,> 50 µM
> 50 µM,CCN(CC)c1ccc(CC(C#N)c2nc3ccccc3[nH]2)cc1 (stereo unspecified),< 1,> 50 µM
2.68 µM,CCN(CC)c1ccc(/C=C(\C#N)c2nc3cc(N(C)C)ccc3[nH]2)cc1,1,> 50 µM
> 50 µM,CCN(CC)c1ccc(/C=C(\C#N)c2nc3cc(C(=O)O)ccc3[nH]2)cc1,2,> 50 µM
1.25 µM,CCN(CC)c1ccc(/C=C(\C#N)c2nc3cc(Cl)c(Cl)cc3[nH]2)cc1,> 3,> 50 µM
0.51 µM,CN(C)c1ccc(/C=C(\C#N)c2nc3ccccc3[nH]2)cc1,2,> 50 µM
> 50 µM,N#C/C(=C\c1ccc(N2CCOCC2)cc1)c1nc2ccccc2[nH]1,> 3,> 50 µM
